Source: ChEMBL document CHEMBL3271979, “Inhibition of solid tumors by nitrosoureas. 1. Lewis lung carcinoma” (1977)
Activity calls are given as the source filed them. No cut-off for these calls is given here.

Tests used:
Mus musculus [1] = test: Antitumor activity against mouse advanced Lewis lung carcinoma allografted in BDF1 mouse assessed as disease cure at 30 mg/kg, ip administered as single dose on 7th day post-tumor implantation measured for 80 days post-drug treatment; assay type: functional, organism-based; parameters: dose 30 mg/kg
How it was run: (§1)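 BDF1 mice (C57Blk/6 × DBA/2) implanted sc by trocar with Lewis lung tumor fragments of about 40 mg, taken only from bacteriologically sterile donor tumors. Mice bearing tumors of about 400 mg (day 6-7) were selected. Each received a single ip dose on day 7, at or below the LD10 in normal mice. Groups were of 10 mice. Tumor weight was taken from calipers as w = ab²/2, measured at least twice weekly. Matched non-tumor mice served as toxicity controls.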

Mus musculus [2] = test: Antitumor activity against mouse advanced Lewis lung carcinoma allografted in ip dosed BDF1 mouse assessed as disease cure administered as single dose on day 6 or 7 post-tumor implantation; assay type: functional, organism-based; how it was run: as §1
Mus musculus [3] = test: Antitumor activity against mouse advanced Lewis lung carcinoma allografted in BDF1 mouse assessed as disease cure at 45 mg/kg, ip administered as single dose on 7th day post-tumor implantation measured for 80 days post-drug treatment; assay type: functional, organism-based; parameters: dose 45 mg/kg; how it was run: as §1
Mus musculus [4] = test: Antitumor activity against mouse advanced Lewis lung carcinoma allografted in ip dosed BDF1 mouse assessed as complete regression of established tumor administered as single dose on day 6 or 7 post-tumor implantation; assay type: functional, organism-based; how it was run: as §1
[5] = Antitumor activity against mouse advanced Lewis lung carcinoma allografted in BDF1 mouse assessed as increase in host life span at 45 mg/kg, ip administered as single dose on 7th day post-tumor implantation; assay type: functional; conditions: route intraperitoneal
How it was run: (§2)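 BDF1 mice (C57Blk/6 × DBA/2) implanted sc by trocar with about 40 mg Lewis lung tumor fragments from bacteriologically sterile donors. Advanced-disease groups held tumors of about 400 mg by day 6-7, sized by caliper (w = ab²/2). Single ip injection on day 7, in water or saline vehicle, at or below the LD10 in normal mice. Tumors measured at least twice weekly.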

Mus musculus [6] = test: Antitumor activity against mouse advanced Lewis lung carcinoma allografted in BDF1 mouse assessed as complete regression of established tumor at 30 mg/kg, ip administered as single dose on 7th day post-tumor implantation; assay type: functional, organism-based; parameters: dose 30 mg/kg; how it was run: as §1
[7] = Antitumor activity against mouse advanced Lewis lung carcinoma allografted in BDF1 mouse assessed as increase in host life span at 30 mg/kg, ip administered as single dose on 7th day post-tumor implantation; assay type: functional; conditions: route intraperitoneal; how it was run: as §2
[8] = Antitumor activity against mouse advanced Lewis lung carcinoma allografted in ip dosed BDF1 mouse assessed as increase in host lifespan administered as single dose on day 6 or 7 post-tumor implantation; assay type: functional
How it was run: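 Advanced Lewis lung model: about 40 mg fragments implanted sc by trocar into BDF1 mice, and mice with tumors of about 400 mg (day 6-7) selected. Tumor weight from calipers, w = ab²/2. Agent given as one ip dose in distilled water or physiological saline. Nontumor-bearing mice received matching doses as toxicity controls.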

Mus musculus [9] = test: Antitumor activity against mouse early Lewis lung carcinoma allografted in ip dosed BDF1 mouse administered as single dose on 1 or 2 days post-tumor implantation measured for 80 days post-drug treatment; assay type: functional, organism-based
How it was run: (§3)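 BDF1 mice implanted sc by trocar with ~40 mg Lewis lung fragments from sterile donor tumors. A single ip dose was given on day 1 or 2 after implant, in water or saline vehicle. Cures were scored in animals observed for at least 80 days after treatment. Drug-toxicity controls were matched non-tumor-bearing mice monitored for body weight and deaths.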

Mus musculus [10] = test: (§4) Antitumor activity against mouse early Lewis lung carcinoma allografted in ip dosed BDF1 mouse assessed as disease cure administered as single dose on 1 or 2 days post-tumor implantation measured for 80 days post-drug treatment; assay type: functional; how it was run: as §3
L1210 = test: Antitumor activity against mouse L1210 cells allografted in ip dosed mouse assessed as disease cure administered as single dose; assay type: functional, organism-based
Mus musculus [11] = test: Antitumor activity against mouse advanced Lewis lung carcinoma allografted in BDF1 mouse assessed as disease cure at 32 mg/kg, ip administered as single dose on 7th day post-tumor implantation measured for 80 days post-drug treatment; assay type: functional, organism-based; parameters: dose 32 mg/kg; how it was run: as §1
Mus musculus [12] = test: Antitumor activity against mouse advanced Lewis lung carcinoma allografted in BDF1 mouse assessed as disease cure at 21 mg/kg, ip administered as single dose on 7th day post-tumor implantation measured for 80 days post-drug treatment; assay type: functional, organism-based; parameters: dose 21 mg/kg; how it was run: as §1
[13] = Antitumor activity against mouse advanced Lewis lung carcinoma allografted in BDF1 mouse assessed as increase in host life span at 32 mg/kg, ip administered as single dose on 7th day post-tumor implantation; assay type: functional; conditions: route intraperitoneal; how it was run: as §2
[14] = Antitumor activity against mouse advanced Lewis lung carcinoma allografted in BDF1 mouse assessed as increase in host life span at 21 mg/kg, ip administered as single dose on 7th day post-tumor implantation; assay type: functional; conditions: route intraperitoneal; how it was run: as §2
[15] = Ratio of ED50 for antitumor activity against mouse L1210 cells allografted in ip dosed mouse to LD10 for mouse
[16] = Antitumor activity against mouse early Lewis lung carcinoma allografted in BDF1 mouse assessed as increase in host life span at 38 mg/kg, ip administered as single dose on 1 or 2 days post-tumor implantation; assay type: functional; conditions: route intraperitoneal
How it was run: (§5)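 BDF1 mice (C57Blk/6 × DBA/2) implanted sc by trocar with ~40 mg Lewis lung tumor fragments from bacteriologically sterile donor tumors. Single ip dose on day 1 or 2, as a solution or suspension in water (CMC or gum acacia) or saline (HPC or Tween 80). Read-out is […]. Same-dose toxicity controls were run in nontumor-bearing mice.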

[17] = Antitumor activity against mouse early Lewis lung carcinoma allografted in BDF1 mouse assessed as time delay in tumor growth at 26 mg/kg, ip administered as single dose on 1 or 2 days post-tumor implantation; assay type: functional; conditions: route intraperitoneal
How it was run: (§6)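 BDF1 mice (C57Blk/6 × DBA/2) implanted sc by trocar with ~40 mg Lewis lung tumor fragments from bacteriologically sterile donors. A single ip dose was given on day 1 or 2, as a solution or suspension in water or saline with suspending agent, at ≤0.5 ml. Tumors were measured by caliper at least twice weekly, with weight = ab²/2. Delay was taken as the days for the tumor to reach 1 g.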

[18] = Antitumor activity against mouse early Lewis lung carcinoma allografted in BDF1 mouse assessed as increase in host life span at 26 mg/kg, ip administered as single dose on 1 or 2 days post-tumor implantation; assay type: functional; conditions: route intraperitoneal; how it was run: as §5
[19] = as §4; assay type: functional; how it was run: as §3
[20] = Antitumor activity against mouse early Lewis lung carcinoma allografted in BDF1 mouse assessed as time delay in tumor growth at 38 mg/kg, ip administered as single dose on 1 or 2 days post-tumor implantation; assay type: functional; conditions: route intraperitoneal; how it was run: as §6
Mus musculus [21] = test: Antitumor activity against mouse advanced Lewis lung carcinoma allografted in BDF1 mouse assessed as complete regression of established tumor at 32 mg/kg, ip administered as single dose on 7th day post-tumor implantation; assay type: functional, organism-based; parameters: dose 32 mg/kg; how it was run: as §2
[22] = Antitumor activity against mouse early Lewis lung carcinoma allografted in BDF1 mouse assessed as increase in host life span at 13 mg/kg, ip administered as single dose on 1 or 2 days post-tumor implantation; assay type: functional; conditions: route intraperitoneal
How it was run: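 Early disease: BDF1 mice carrying sc trocar implants of about 40 mg Lewis lung fragments. One ip dose given on day 1 or 2 after implant, in distilled water or saline, at ≤0.5 ml. Endpoints were % increase in life-span of dying animals and delay in days for the primary tumor to reach 1 g. Untreated controls served as reference.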

[23] = Antitumor activity against mouse early Lewis lung carcinoma allografted in BDF1 mouse assessed as increase in host life span at 30 mg/kg, ip administered as single dose on 1 or 2 days post-tumor implantation; assay type: functional; conditions: route intraperitoneal; how it was run: as §5
[24] = Antitumor activity against mouse early Lewis lung carcinoma allografted in BDF1 mouse assessed as time delay in tumor growth at 30 mg/kg, ip administered as single dose on 1 or 2 days post-tumor implantation; assay type: functional; conditions: route intraperitoneal; how it was run: as §6
[25] = Antitumor activity against mouse early Lewis lung carcinoma allografted in BDF1 mouse assessed as time delay in tumor growth at 13 mg/kg, ip administered as single dose on 1 or 2 days post-tumor implantation; assay type: functional; conditions: route intraperitoneal
How it was run: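 Sc trocar implants of about 40 mg Lewis lung fragments in BDF1 mice. A single ip injection was given on day 1 or 2, in water or physiological saline, at ≤0.5 ml. Tumor size came from caliper length and width as w = ab²/2, measured at least twice weekly. Growth delay is the extra days taken to reach 1 g, compared with untreated controls.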

CCOC(=O)[C@H]1CCC[C@@H](NC(=O)N(CCCl)N=O)C1 (relative stereo)
Activity (Mus musculus [1]): inactive
Activity (Mus musculus [2]): inactive
Activity (Mus musculus [3]): inactive
inhibition (Mus musculus [4]): Active
ILS at 45 mg/kg [5]: 0%
inhibition (Mus musculus [6]): inactive
ILS at 30 mg/kg [7]: 62%

O=NN(CCF)C(=O)N[C@H]1CC[C@H](NC(=O)N(CCCl)N=O)CC1
ILS [8]: <25%
inhibition (Mus musculus [4]): inactive

C[C@H]1CCC[C@@H](NC(=O)N(CCCl)N=O)C1 (relative stereo)
ILS [8]: <25%
inhibition (Mus musculus [4]): inactive

CCCCCC(C)NC(=O)N(CCCl)N=O (stereo unspecified)
Activity (Mus musculus [9]): inactive
ILS [8]: <25%
inhibition (Mus musculus [4]): inactive
Activity (Mus musculus [10]): inactive
Activity (L1210): inactive

O=NN(CCF)C(=O)N[C@H]1CC[C@H](C(=O)O)CC1
Activity (Mus musculus [2]): Active
ILS at 45 mg/kg [5]: 60%

COC(=O)[C@H]1CC[C@H](NC(=O)N(CCCl)N=O)CC1
Activity (Mus musculus [2]): inactive
inhibition (Mus musculus [4]): Active
Activity (Mus musculus [11]): inactive
Activity (Mus musculus [12]): inactive
ILS at 32 mg/kg [13]: 86%
ILS at 21 mg/kg [14]: 113%

C[C@H]1S(=O)(=O)C[C@H](NC(=O)N(CCCl)N=O)CS1(=O)=O
Ratio [15]: 0.4
Activity (Mus musculus [9]): inactive
ILS [8]: <25%
inhibition (Mus musculus [4]): inactive
Activity (Mus musculus [10]): inactive

O=NN(CCCl)C(=O)N[C@H]1CC[C@H](O)CC1
ILS at 38 mg/kg [16]: 146%
Time [17]: 3.3 days
Ratio [15]: 0.4
ILS at 26 mg/kg [18]: 84%
ILS [8]: <25%
inhibition (Mus musculus [4]): inactive
Activity [19]: 10%
Time [20]: 10.2 days

O=NN(CCCl)C(=O)NCCCl [CARMUSTINE]
ILS [8]: <25%
inhibition (Mus musculus [4]): inactive
Activity (Mus musculus [11]): inactive
inhibition (Mus musculus [21]): inactive

O=NN(CCCl)C(=O)N[C@H]1CC[C@H](C(=O)O)CC1
ILS at 13 mg/kg [22]: 33%
Activity (Mus musculus [1]): inactive
Activity (Mus musculus [2]): Active
ILS at 30 mg/kg [23]: 115%
Ratio [15]: 0.6
Activity [19]: >50%
Time [24]: 20 days
ILS at 30 mg/kg [7]: 67%
Time [25]: 7.6 days

O=NN(CCCl)C(=O)NC1C=CCCC1 (stereo unspecified)
ILS [8]: <25%
inhibition (Mus musculus [4]): inactive

CC[C@H]1CC[C@H](NC(=O)N(CCF)N=O)CC1
ILS [8]: <25%
inhibition (Mus musculus [4]): inactive

CC(C)[C@H]1CC[C@H](NC(=O)N(CCF)N=O)CC1
ILS [8]: <25%
inhibition (Mus musculus [4]): inactive
